2 compounds from ChEMBL document CHEMBL4177624, “Rationally designed hecogenin thiosemicarbazone analogs as novel MEK inhibitors for the control of breast malignancies” (Bioorg Med Chem, 2017) can be followed below.

The subject of series [1] is MDA-MB-231. The series is described as follows: Antiproliferative activity against human MDA-MB-231 cells after 72 hrs by MTT assay. Format: functional, cell-based. The conditions noted are these: MDA-MB-231, 72 h. Summed up: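 MDA-MB-231 triple-negative breast cancer cells were exposed to a range of concentrations for 72 h. Proliferation was read by MTT. Results are given as mean percent viability versus concentration, with IC₅₀ ± SEM calculated from the curve.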

In series [2] the test system is MDA-MB-231. Description: Antiinvasive activity against human MDA-MB-231 cells after 24 hrs by cell invasion assay. It is filed as functional, cell-based. The conditions noted are these: MDA-MB-231, 24 h. The essentials:
(§1)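 Invasion of MDA-MB-231 cells through extracellular matrix coating in a CultreCoat chamber, four doses, 24 h after plating. Non-invaded cells on the upper surface imaged by microscopy. Percent invasion read against vehicle control; IC50 taken from the dose-response curve.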

Series [3] concerns T47D. The series is described as follows: Antiproliferative activity against human T47D cells after 72 hrs by MTT assay. It is filed as functional, cell-based. The essentials:
(§2)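 Six human breast carcinoma lines of differing molecular and phenotypic character were each exposed to a range of concentrations for 72 h. Proliferation was read by MTT. Results are given as mean percent viability, with IC₅₀ ± SEM calculated per cell line.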

In series [4] the target is T1, Dual specificity mitogen-activated protein kinase kinase; MEK1/2 (Homo sapiens) (UniProt P36507+Q02750). Description: Inhibition of MEK phosphorylation in human MDA-MB-231 cell lysate at 1.5 to 4 uM after 72 hrs by Western blot analysis. The essentials:
(§3)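 MDA-MB-231 cells treated with two doses or vehicle, then lysed. Western blot of phosphorylated MEK, ERK (MAPK) and MSK, each compared with vehicle control.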
(In general: Immunoblotting shows a protein as a band on a membrane.)

Series [5] addresses T1, Dual specificity mitogen-activated protein kinase kinase; MEK1/2 (Homo sapiens). The series is described as follows: Inhibition of MEK in human MDA-MB-231 cell lysate assessed as reduction in MSK phosphorylation at 1.5 to 4 uM after 72 hrs by Western blot analysis. The essentials:
as §3

In series [6] the test system is MCF7. Description: Antiproliferative activity against human MCF7 cells after 72 hrs by MTT assay. It is filed as functional, cell-based. As to conditions: MCF7, 72 h. Summed up: as §2
On the technique in general: Tetrazolium dyes change colour on reduction, which living cells bring about.

For series [7], the system named is Mus musculus. The series is described as follows: Toxicity in Foxn1nu/Foxn1+ mouse xenografted with human GFP-fused MDA-MB-231 cells assessed as reduction in body weight at 10 mg/kg, ip administered 3 times per week for 28 days relative to control. It is filed as organism-based. As to conditions: in vivo, 672 h. Summed up: (§4)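 Athymic nude Foxn1nu/Foxn1+ mice given orthotopic MDA-MB-231/GFP implants. Once tumors were palpable (5-day latency), mice received 10 mg/kg ip three times weekly for 28 days; controls got vehicle. Tumor volume tracked by caliper, giving percent growth inhibition at study end. Body weight checked at each dose and toxicity signs observed.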

The test system of series [8] is BT-474. The series is described as follows: Antiproliferative activity against human BT474 cells after 72 hrs by MTT assay. It is filed as functional, cell-based. As to conditions: BT-474, 72 h. The essentials:
as §2

The subject of series [9] is MDA-MB-231. Description: Cytotoxicity against human MDA-MB-231 cells at 25 uM after 24 hrs by LDH release assay (reference value: 100%). Format: functional. The essentials:
(§5)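 LDH release kit on MDA-MB-231 cells at four doses. LDH in the culture medium used as the marker of plasma membrane damage, expressed as percent cytotoxicity.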

In series [10] the test system is MDA-MB-468. The series is described as follows: Antiproliferative activity against human MDA-MB-468 cells after 72 hrs by MTT assay. It is filed as functional, cell-based. The conditions noted are these: MDA-MB-468, 72 h. Summed up:
as §2

For series [11], the system named is MDA-MB-231. Description: Cytotoxicity against human MDA-MB-231 cells at 100 uM after 24 hrs by LDH release assay relative to control. Format: functional. The essentials:
as §5
(In general: Release of lactate dehydrogenase indicates damage to the cell membrane.)

Series [12] deals with MDA-MB-231. The series is described as follows: Cytotoxicity against human MDA-MB-231 cells at 50 uM after 24 hrs by LDH release assay (reference value: 100%). Format: functional. The essentials:
as §5

Series [13] has as its target T1, Dual specificity mitogen-activated protein kinase kinase; MEK1/2 (Homo sapiens). The series is described as follows: Inhibition of MEK in human MDA-MB-231 cell lysate assessed as reduction in MAPK phosphorylation at 1.5 to 4 uM after 72 hrs by Western blot analysis. Summed up: as §3
The test system of series [14] is MDA-MB-231. Description: Antitumor activity against human GFP-fused MDA-MB-231 cells xenografted in Foxn1nu/Foxn1+ mouse assessed as tumor growth inhibition at 10 mg/kg, ip administered 3 times per week for 28 days relative to control. The conditions noted are these: MDA-MB-231, ip, 672 h, read-out: TGI. It is filed as functional. Summed up:
as §4

The subject of series [15] is MDA-MB-231. The series is described as follows: Cytotoxicity against human MDA-MB-231 cells at 100 uM after 24 hrs by LDH release assay (reference value: 100%). It is filed as functional. Summed up: as §5
For series [16], the system named is SK-BR-3. Description: Antiproliferative activity against human SKBR3 cells after 72 hrs by MTT assay. Format: functional, cell-based. The conditions noted are these: SK-BR-3, 72 h. Summed up:
as §2

Series [17] has as its system MDA-MB-231. The series is described as follows: Antimigratory activity against human MDA-MB-231 cells at 10 to 80 uM after 24 hrs by scratch wound-healing assay. Format: functional, cell-based.
In series [18] the test system is MDA-MB-231. Description: Antiinvasive activity against human MDA-MB-231 cells at 80 uM after 24 hrs by cell invasion assay relative to control. It is filed as functional. Summed up:
as §1

Series [19] has as its system MDA-MB-231. The series is described as follows: Cytotoxicity against human MDA-MB-231 cells at 75 uM after 24 hrs by LDH release assay (reference value: 100%). It is filed as functional. The essentials:
as §5

Series [20] concerns MDA-MB-231. The series is described as follows: Cytotoxicity against human MDA-MB-231 cells at 5 uM after 24 hrs by LDH release assay (reference value: 100%). Format: functional. Summed up: (§6)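 MDA-MB-231 cells were treated at four concentrations. LDH released into the culture medium through damaged plasma membranes was measured with a commercial LDH cytotoxicity kit and expressed as percent cytotoxicity.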

Series [21] concerns MDA-MB-231. The series is described as follows: Antimigratory activity against human MDA-MB-231 cells after 24 hrs by scratch wound-healing assay. It is filed as functional, cell-based.
Series [22] relates to MDA-MB-231. Description: Cytotoxicity against human MDA-MB-231 cells at 10 uM after 24 hrs by LDH release assay (reference value: 100%). Format: functional. Summed up:
as §6

Series [23] relates to MDA-MB-231. Description: Cytotoxicity against human MDA-MB-231 cells at 10 uM after 24 hrs by LDH release assay relative to control. Format: functional.
In series [24] the test system is MDA-MB-231. The series is described as follows: Cytotoxicity against human MDA-MB-231 cells at 2.5 uM after 24 hrs by LDH release assay (reference value: 100%). It is filed as functional. Summed up: as §6
Series [25] deals with MCF-10A. Description: Cytotoxicity against human MCF10A cells at 1 to 20 uM by MTT assay. Format: cell-based. Summed up:
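Immortalized, non-tumorigenic MCF-10A mammary epithelial cells were treated at several concentrations (1-20 μM). Mean percent viability was compared with the matching vehicle control-treated group.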

Series [26] has as its system MDA-MB-231. The series is described as follows: Cytotoxicity against human MDA-MB-231 cells at 1.25 uM after 24 hrs by LDH release assay (reference value: 100%). It is filed as functional. Summed up: as §6
Series [27] concerns MDA-MB-231. The series is described as follows: Antiinvasive activity against human MDA-MB-231 cells at 5 uM after 24 hrs by cell invasion assay relative to control. Format: functional. The essentials:
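MDA-MB-231 cells were plated in CultreCoat coated-insert invasion chambers and treated at four concentrations or with vehicle. At 24 h post-plating, non-invading cell density on the upper surface was assessed by microscopy. Percent invasion inhibition relative to vehicle was calculated, and IC₅₀ was derived from the dose-response.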

pIC50: −log10 of the molar value. Activity calls are given as the source filed them. The calls are words filed in the database; no cut-off is given here.

T1 sequence (P36507 whole entry, looked up): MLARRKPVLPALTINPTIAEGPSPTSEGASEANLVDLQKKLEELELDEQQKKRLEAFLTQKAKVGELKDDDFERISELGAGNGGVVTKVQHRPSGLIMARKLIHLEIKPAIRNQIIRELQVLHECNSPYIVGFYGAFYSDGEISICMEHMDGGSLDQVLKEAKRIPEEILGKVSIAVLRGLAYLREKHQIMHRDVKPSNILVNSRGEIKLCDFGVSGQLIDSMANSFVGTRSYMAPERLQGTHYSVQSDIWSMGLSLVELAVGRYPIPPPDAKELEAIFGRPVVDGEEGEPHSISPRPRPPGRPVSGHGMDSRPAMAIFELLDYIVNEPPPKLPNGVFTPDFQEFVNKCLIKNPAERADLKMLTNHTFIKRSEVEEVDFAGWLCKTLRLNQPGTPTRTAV
T1 sequence (Q02750 whole entry, looked up): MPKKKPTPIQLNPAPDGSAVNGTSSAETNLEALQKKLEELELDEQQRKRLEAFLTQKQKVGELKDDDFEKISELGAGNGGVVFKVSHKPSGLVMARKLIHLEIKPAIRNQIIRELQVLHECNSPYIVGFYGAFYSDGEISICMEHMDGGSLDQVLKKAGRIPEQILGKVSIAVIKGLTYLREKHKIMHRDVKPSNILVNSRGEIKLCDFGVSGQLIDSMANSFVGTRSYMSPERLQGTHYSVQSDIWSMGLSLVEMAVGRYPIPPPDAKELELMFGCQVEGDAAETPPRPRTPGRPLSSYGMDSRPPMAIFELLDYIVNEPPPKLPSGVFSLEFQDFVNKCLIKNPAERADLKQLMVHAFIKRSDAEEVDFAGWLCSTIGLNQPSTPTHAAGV

Usually pIC50 stands for the negative decadic logarithm of the IC50, by convention in mol/L. Low values mean a large IC50, high ones a small IC50. With `C[C@@H]1CC[C@@]2(OC1)O[C@H]1C[C@H]3[C@@H]4CC[C@H]5C[C@@H](O)CC[C@]5(C)[C@H]4CC(=O)[C@]3(C)[C@H]1[C@@H]2C`, the pIC50 was 4.54 in series [1]; 4.43 in [2]; 4.44 in series [3]; 4.51 in series [6]; 4.42 in [8]; 4.45 in series [10]. The same compound showed a pIC50 in series [16] of 4.48. In addition, the inhibition result in series [4], in [5] and in series [13] was “Active” throughout. The Activity entry in series [7] is recorded as “Non-Toxic”; in [9] it was 0.04%; in series [11] it was 27.8%; in [12], 2.72%; in series [15], 27.8%; in series [18] it was 86.2%. This compound registered an Activity in series [19] of 10.3%. The inhibition in vivo at 10 mg/kg in series [14] was determined as 57.4%. For the same compound, the result in series [17] was Active.

Take `Cc1ccccc1NC(=S)N/N=C1\C[C@H]2[C@@H](CC[C@H]3C[C@@H](O)CC[C@@]32C)[C@@H]2C[C@@H]3O[C@]4(CC[C@@H](C)CO4)[C@@H](C)[C@@H]3[C@@]12C`: the Activity in series [20] is 1.8%; in [21] it was “Dose-dependent effect”; in [22], 5.94%; in [7] it was “Non-Toxic”; in series [23], 5.9%; in series [24], 1.27%. Further, the Activity result in series [25] was “Non-Toxic”; in series [26] it was 0.74%; in [27] it was 92.4%. In addition, the pIC50 in series [1] was 5.72; in series [2], 5.66; in [3] it was 5.52; in series [21] (MDA-MB-231, 24 h), 5.60; in series [6] it was 5.68; in series [8], 5.59. The pIC50 was 5.62 in series [10] and 5.64 in [16]. Further, the inhibition result in series [4], in series [5] and in series [13] was “Active” throughout. For the same compound, the inhibition in vivo at 10 mg/kg in [14] worked out at 78.1%.
